# Source: PubChem BioAssay (several laboratories)
# SMARCA2 activ = SMARCA2 (BRM) function activators, primary screen, cell-based, luminescence, high throughput. MG213 cells, MMTV-luciferase reporter, dexamethasone, overnight. activation, % at 9.1 µM. actives 1% (n = 370,000). AID 652017, 2013; in the data active = activation above about 7.8%;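 note: 0% = vehicle wells and 100% = reference activator wells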
# ASAP1 GAP inh = inhibitors of human ASAP1 ArfGAP activity, primary screen, biochemical, fluorescence polarization | inhibition, % at 16.5 µM | ASAP1-stimulated ARF1 GTP hydrolysis, GDP FP detection | Arf-GAP with SH3 domain, ANK repeat and PH domain-containing protein 1 (Homo sapiens), … | actives 0.19% (n = 360,000) | AID 624377, 2012; in the data active = inhibition above about 25%;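 note: 0% = vehicle with enzyme and substrate and 100% = no enzyme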
# esBAF inh = Bmi1 luciferase reporter increase in mESCs, primary screen, esBAF inhibitor project, mouse ES cells, Bmi1 luciferase knock-in, single point; actives 2% (n = 350,000); AID 602393, 2012; reporter increase, % at 12.5 µM; 24 h; 100% = twice the neutral-well signal; in the data active = activation above about 40%;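 note: 0% = median of the plate's neutral control wells and 100% = double that signal; a rise in the Bmi1 reporter signal indicates esBAF inhibition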
# ARFGAP1 inh = inhibitors of rat ARFGAP1 GAP activity, primary screen, biochemical, fluorescence polarization, GDP tracer; inhibition, % at 16.5 µM; actives 0.26% (n = 360,000); ADP-ribosylation factor GTPase-activating protein 1 (Rattus norvegicus), Q62848; Arfgap1-stimulated ARF1 GTP hydrolysis, GDP FP detection; AID 651572, 2012;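 active = inhibition above a per-plate limit, mean inhibition of low control wells plus 3 SD, cut at about 25% in these data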;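 note: 0% = DMSO wells with enzyme and 100% = wells lacking Arfgap1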
# Target sequence (Q62848 1-136 limits assumed): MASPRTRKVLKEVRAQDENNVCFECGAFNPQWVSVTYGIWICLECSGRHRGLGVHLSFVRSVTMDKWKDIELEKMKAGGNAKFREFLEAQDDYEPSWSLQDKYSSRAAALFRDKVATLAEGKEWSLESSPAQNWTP
#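 Material: rat Arfgap1 GAP domain (His6, aa 1-136), purified enzyme. Also added: human ARF1(Δ1-17)-GTP substrate. Compound dosing: 16.5 µM single point, 1.26% DMSO. Timing: enzyme reaction 120 min at 25 °C after 20 min preincubation. Signal: GDP detection by fluorescence polarization. Read-out basis: percent inhibition of GAP-stimulated GDP formation, scaled between DMSO and no-Arfgap1 medians.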
# ARFGAP1 inh conf = ARFGAP1 inhibitor hit confirmation, biochemical, fluorescence polarization, triplicate | shares compounds with ARFGAP1 inh | ARFGAP1-stimulated ARF1 GTP hydrolysis, GDP tracer FP | inhibition, % at 16.5 µM | actives 30% (n = 890) | AID 651608, 2012;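 active = average inhibition over triplicates above the hit cutoff set in the earlier primary screen, cut at about 25% in these data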;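 note: 0% = Arfgap1 plus ARF1-GTP with DMSO and 100% = wells lacking Arfgap1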
# Target sequence (Q62848 whole entry, looked up): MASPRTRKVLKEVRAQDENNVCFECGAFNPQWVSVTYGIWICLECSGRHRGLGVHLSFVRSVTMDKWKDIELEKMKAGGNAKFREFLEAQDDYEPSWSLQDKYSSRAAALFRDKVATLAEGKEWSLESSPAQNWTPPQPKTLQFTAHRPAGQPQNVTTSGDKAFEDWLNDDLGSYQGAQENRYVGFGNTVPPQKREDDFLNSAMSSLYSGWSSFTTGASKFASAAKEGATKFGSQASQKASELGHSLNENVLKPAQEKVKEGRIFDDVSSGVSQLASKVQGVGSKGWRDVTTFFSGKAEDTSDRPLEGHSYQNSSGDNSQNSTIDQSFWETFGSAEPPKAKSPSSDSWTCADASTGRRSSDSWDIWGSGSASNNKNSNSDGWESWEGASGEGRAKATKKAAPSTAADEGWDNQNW
# * marks the source's active call; other numbers are inactive results; . = no result given. Shown are actives, neighbours in structure and some others; about 2.6% of the full set was active somewhere.
SMILES,SMARCA2 activ,ASAP1 GAP inh,esBAF inh,ARFGAP1 inh,ARFGAP1 inh conf
Cc1c(C(=O)NN)nn(-c2ccc(Cl)cc2)c(=O)c1C#N,-3.7,6.7,.,24.6*,-1.1
C[C@@H]1CCCCO[C@H](CN(C)S(=O)(=O)c2cccs2)[C@H](C)CN([C@@H](C)CO)C(=O)c2cc(NC(=O)NC3CCCCC3)ccc2O1,-0.6,-3.2,14.5,24.9*,3.9
C[C@@H]1CN([C@@H](C)CO)C(=O)c2cc(-c3ccncc3)cnc2O[C@H]1CN(C)C(=O)c1ccncc1,.,.,5.8,.,.
CCn1c(CSc2nc3ccccc3s2)nnc1SCC(=O)c1ccc(O)c(O)c1,-1.5,-8.2,-10.0,31.5*,-0.9
CNC[C@H]1Oc2ccc(NS(=O)(=O)c3ccc(F)cc3)cc2CC(=O)N([C@@H](C)CO)C[C@@H]1C,.,.,-6.0,.,.
O=C(Nc1ccc2nn(-c3ccccc3)nc2c1)c1ccc2c(c1)OCO2,-4.6,17.4,2.7,25.5*,28.0*
CO[C@H]1CC[C@@H]2CCN(C)C(=O)[C@@H](C)N(C)C(=O)c3cc(C#N)ccc3OC[C@@H]1O2,.,.,-0.7,.,.
COc1ccc(C2=NN(C(=O)CCCC(=O)O)C(c3cccs3)C2)cc1OC (stereo not drawn),2.1,-12.8,.,13.2,.
CO[C@@H]1CN(C)C(=O)c2ccc(NC(=O)C3CCC3)cc2OC[C@H](C)N(Cc2ccc(F)cc2)C[C@@H]1C,.,.,-4.3,.,.
O=C(O)c1nnsc1-c1csnn1,1.7,2.8,.,-5.1,.
C[C@@H]1CN([C@@H](C)CO)C(=O)Cc2cc(N(C)C)ccc2O[C@@H]1CN(C)Cc1ccc(Oc2ccccc2)cc1,.,.,2.4,.,.
Cc1cc(Cl)cc2c(N=Nc3ccccc3C(=O)O)c(O)[nH]c12,1.8,17.1,15.7,-5.9,.
CCN1CCN(c2ccc(S(=O)(=O)N3CCCCC3)cc2NC(=O)/C=C/c2ccc(OC)c(OC)c2)CC1,5.8,19.2,.,30.2*,44.9*
Cc1nnc2ccc(-c3cccc(NC(=O)c4ccc(Cl)nc4)c3)nn12,-1.1,9.3,-0.8,26.7*,1.6
O=C(NCC1CC1)[C@H]1[C@H](CO)[C@H]2Cn3c(cccc3=O)[C@H]2N1C(=O)Nc1ccccc1,.,.,-0.4,.,.
COC(=O)c1ccc(CN2C(=O)NC3(CCC(C)CC3)C2=O)o1 (stereo not drawn),-1.0,-9.6,1.5,-1.7,.
Cc1ccc(S(=O)(=O)N(C)C[C@@H]2Oc3ccc(NS(=O)(=O)c4ccc(Cl)cc4)cc3C(=O)N([C@H](C)CO)C[C@H]2C)cc1,.,.,-4.8,.,.
C(=N\n1cnc2ccccc21)/c1cccnc1,-1.4,-6.5,4.7,24.9*,7.7
CC(=O)c1c(C)[nH]c(C(=O)OCC(=O)NCc2ccccc2)c1C,-7.1,7.4,9.7,-7.9,.
CC(C)NC(=O)c1ccccc1NC(=O)CN(c1ccc2c(c1)OCO2)S(C)(=O)=O,-1.4,-13.3,7.7,30.0*,3.2
CCn1c(CNC(=O)c2cccs2)nnc1SCC(=O)Nc1ccc(Cl)cc1,-1.5,2.3,-4.4,31.5*,-3.4
COc1cccc(N=Nc2c(C)[nH]n(-c3ccccc3)c2=O)c1,2.8,-10.0,35.0,-3.6,.
CS(=O)(=O)N1CCN(C(=O)COc2ccccc2)CC1,-1.1,-1.5,.,25.4*,-1.5
Cc1ccccc1-c1cnc2c(c1)C(=O)N([C@H](C)CO)C[C@H](C)[C@H](CN(C)C(=O)CC1CC1)O2,.,.,-8.8,.,.
O=C1Cc2ccccc2C(=O)N1,-1.7,35.5*,.,25.5*,28.3*
SMILES,SMARCA2 activ,ASAP1 GAP inh,esBAF inh,ARFGAP1 inh,ARFGAP1 inh conf
O=C(NCc1ccccc1C(F)(F)F)C1CC(c2ccc(C(F)(F)F)cc2)=NO1 (stereo not drawn),-0.3,-4.4,1.6,28.1*,6.9
COc1cc(O)c(CC=C(C)C)c(O)c1C(=O)CCc1ccc(O)cc1,1.3,15.9,20.1,28.6*,28.6*
CNC[C@@H]1OCCCC[C@@H](C)Oc2ccc(NC(=O)Nc3ccc(F)cc3)cc2C(=O)N([C@@H](C)CO)C[C@@H]1C,.,.,-2.3,.,.
Cc1ccc(-c2csc(C3=C(O)CN(NC(=O)c4ccc([N+](=O)[O-])cc4)C3=N)n2)cc1,-0.1,13.6,1.9,27.6*,30.6*
O=[N+]([O-])c1cc(Br)cc(C=Nc2ccc3c(c2)OCO3)c1O,-2.7,-9.1,-8.3,-10.9,.
CC(C)(C)OC(=O)N1CCC[C@H]1C(=O)NCC1CCC(C(=O)O)CC1 (stereo partly drawn),-0.3,5.0,-2.0,26.3*,-0.6
Cc1cc(C)c2c(=N)c3ccccc3n(CCCCCCCCn3c4ccccc4c(=N)c4c(C)cc(C)nc43)c2n1,-9.6,9.3,4.4,25.5*,-1.2
Cc1noc(C)c1S(=O)(=O)Nc1ccc2c(c1)C(=O)N([C@H](C)CO)C[C@@H](C)[C@H](CN(C)Cc1ccc(Cl)c(Cl)c1)OCCCC[C@@H](C)O2,.,.,0.5,.,.
COc1nnc(-c2ccc(N3CCOCC3)c(NC(=O)c3ccccc3)c2)c2ccccc12,-2.2,0.7,11.7,40.6*,2.5
O=C(/C=C\Nc1ccc2c(c1)OCO2)c1ccc2c(c1)OCO2,2.5,-8.1,.,-9.3,.
CCCN(CCC)S(=O)(=O)c1cccc(C(=O)Nc2ccc3c(c2)OCO3)c1,3.3,16.7,-4.9,47.3*,1.9
O=C(/C=C/c1ccc(Br)cc1)NC1CCCCCC1,1.4,5.3,29.9,8.6,.
COC(=O)/C(C#N)=C/c1ccc(C)o1,1.5,6.6,-3.0,24.7*,-3.6
